# Source: PubChem BioAssay (Broad Institute)
# An excerpt weighted towards active compounds, which were near 1.9% of everything screened.
# PglD DTNB: inhibitors of Campylobacter jejuni PglD acetyltransferase. purified PglD enzyme, DTNB colorimetric CoA detection. inhibition, % at 12.5 µM. hit rate 0.098% among 360,000; in the data active = inhibition above about 16%, passing the limit was not always enough; inconclusive = no clear call, values can overlap the other calls
# Glyco luc inh: blocks N-linked glycosylation in D54 reporter cells; reporter increase, % at 12.5 µM; D54 ERlucT glycosylation luciferase reporter, 24 h; percent of 100 nM tunicamycin response; hit rate 0.23% among 360,000;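 active = mean luciferase reporter signal, scaled so untreated is 0 and the glycosylation-blocking control 100, at or above a set limit in every replicate; inconclusive = mean reaches the limit but not every replicate does; inactive = mean below the limit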;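 note: luciferase carries N-glycosylation sites so blocking glycosylation raises the light; 0% = median of neutral control wells and 100% = median of 100 nM tunicamycin wells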
# Env fusion inh: blocks HIV Env-driven cell-cell fusion; inhibition, % at 12.3 µM; HeLa-JRFL Env/CEM21 cell fusion, luciferase; hit rate 1.1% among 360,000;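 active = mean replicate inhibition score of at least 50 and every replicate individually at or above 50; inconclusive = only one of the two criteria met; inactive = mean below 50 and not all replicates reaching 50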;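 note: 0% = plate neutral controls and 100% = maraviroc near 300 nM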
# SR-BI HDL uptake: mouse SR-BI HDL lipid transfer inhibition | ldlA[mSR-BI] CHO cells, DiI-HDL uptake fluorescence, 3 h | inhibition, % at 12.5 µM | hit rate 0.96% among 320,000 | AID 488896;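 active = mean replicate inhibition of at least 70% and a set share of replicates each scoring 70 or more; inconclusive = meets just one of the two criteria; inactive = fails both criteria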;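 note: 0% = median of neutral control wells and 100% = median of positive control wells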
# Rtt109 Vps75: C. albicans Rtt109 histone acetyltransferase inhibition; Q5AAJ8; purified Rtt109/Vps75, ThioGlo CoA-SH fluorescence, 4 h; inhibition, % at 34.9 µM; hit rate 0.16% among 330,000;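 active = inhibition of at least 50% in every replicate; inconclusive = best replicate reaches 50% inhibition but some replicates fall short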
# Target sequence (Q5AAJ8 whole entry, looked up): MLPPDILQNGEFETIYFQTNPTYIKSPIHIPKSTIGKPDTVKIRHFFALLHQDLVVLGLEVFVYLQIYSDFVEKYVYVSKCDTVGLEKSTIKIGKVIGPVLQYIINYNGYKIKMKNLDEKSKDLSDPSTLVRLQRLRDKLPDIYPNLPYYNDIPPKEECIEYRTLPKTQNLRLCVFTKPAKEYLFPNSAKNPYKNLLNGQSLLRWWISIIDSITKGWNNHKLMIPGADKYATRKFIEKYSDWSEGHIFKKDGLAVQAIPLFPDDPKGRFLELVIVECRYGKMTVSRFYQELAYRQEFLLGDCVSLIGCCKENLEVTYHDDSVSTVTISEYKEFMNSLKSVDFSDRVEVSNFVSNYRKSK
# SR-BI DiI-HDL act: activators of SR-BI mediated HDL lipid uptake; AID 504775; activation, % at 12.5 µM; CHO ldlA[mSR-BI] cells, DiI-HDL uptake fluorescence, 3 h; 100 = double the neutral-control signal; hit rate 0.096% among 320,000;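 active = mean replicate activation of at least 60% and every replicate at or above 60%; inconclusive = mean or all-replicate condition met, but not both; inactive = mean below 60% and not all replicates reaching 60%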;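 note: 0% = median plate neutral-control signal and 100% = twice that signal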
#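 material = CHO ldlA[mSR-BI] cells | medium = Ham's F12 with 0.5% BSA, HEPES 25 mM, pH 7.4 | reagent = fluorescent DiI-HDL, 10 µg/mL final | compound dosing = single-point compound dose | incubation = 3 h, 37 °C | measured by = bottom-read fluorescence, 550/595 nm | measure = HDL uptake via cellular fluorescence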
# Starred values were filed as active, the others as inactive; ? = inconclusive; / = not tested or not shown; ! = repeats disagree; [ ] = dose if it differs, or a comment.
SMILES,PglD DTNB,Glyco luc inh,Env fusion inh,SR-BI HDL uptake,Rtt109 Vps75,SR-BI DiI-HDL act
C[C@H](NC(=O)c1ccco1)C(=O)Nc1ccc(S(=O)(=O)N2CCCC2)cc1,-4,-1,-63,-24,55*,24
C[C@H](CO)N1C[C@H](C)[C@H](CN(C)CC2CC2)OCCCC[C@H](C)Oc2ccc(NC(=O)Nc3cccc4ccccc34)cc2C1=O,-1,/,62*[16.7 µM],/,/,/
CCCC(=O)N(Cc1cc(=O)[nH]c2ccccc12)c1ccc(C)cc1C,-4,0,0,-8,12,8
Cc1noc(C)c1NC(=O)N(C)C[C@H]1OCCCC[C@@H](C)Oc2ccc(N(C)C)cc2C(=O)N([C@H](C)CO)C[C@H]1C,/,/,-36[16.7 µM],/,/,/
COc1cccc(NC(=O)N[C@@H]2C=C[C@H](CC(=O)Nc3ccccc3)O[C@H]2CO)c1,3,/,-15[16.7 µM],/,/,/
O=C(c1ccc(Cl)cc1)N1N=CCC1(O)c1ccc(Cl)cc1 (stereo not given),-6,-1,0,88*,7,-88
COc1ccc(-c2nc(-c3ccccn3)no2)cc1,/,-24,62*,10,-4,-10
COc1ccc(C(=O)Nc2ccc3c(c2)C(=O)N(C)[C@@H]2CC[C@H](CC(=O)NCC4CC4)O[C@H]2CO3)cc1,2,/,-6[16.7 µM],/,/,/
Brc1ccc2nc(-c3c[nH]c4ccccc34)cn2c1,-4,-3,-229,84*,27,-84
O=C(/C=C/c1cccs1)NC(=S)NNC(=O)c1ccccc1O,/,-6,?,101*,/,-101
C[C@@H]1CCCCO[C@H](CN(C)C(=O)Nc2ccccc2)[C@@H](C)CN([C@@H](C)CO)C(=O)c2cc(NC(=O)CCC(F)(F)F)ccc2O1,1,/,-97[16.7 µM],/,/,/
FC(F)(F)c1cccc(Nc2cc(-c3ccccc3)nc3ncnn23)c1,/,3,7,-12,-7,12
Cc1noc(C)c1NC(=O)N(C)C[C@@H]1Oc2ccc(NC(=O)C3CCCCC3)cc2C(=O)N([C@H](C)CO)C[C@@H]1C,-2,/,4[16.7 µM],/,/,/
C[C@H]1CN([C@@H](C)CO)C(=O)c2cccc(NC(=O)Nc3ccc(C(F)(F)F)cc3)c2O[C@@H]1CN(C)Cc1ccc(Cl)c(Cl)c1,0,-4,17[16.7 µM],75*,5,-75
C[C@@H]1CN([C@@H](C)CO)C(=O)c2cccc(NS(C)(=O)=O)c2O[C@@H]1CN(C)C(=O)Nc1ccccc1,5,/,/,/,/,/
Cc1[nH]n(-c2ccccc2)c(=O)c1N=Nc1ccc(C(=O)O)cc1,-18,0,14,12,-2,-12
COc1ccc(-c2cc(C)no2)cc1S(=O)(=O)Nc1ccccc1,4,45*,-28,-6,-1,6
COc1cccc(-c2ccc3c(c2)[C@H]2[C@H](CCN2C(=O)c2ccc(F)cc2)[C@@H](CO)N3C)c1,2,/,/,/,/,/
COC(=O)c1cc(C(=O)OC)cc(-n2c(C)cc(C(=O)CC#N)c2C)c1,/,-1,/,76*,2,-76
COc1ccc2nc(Cl)c(C3CC(c4ccco4)=NN3C(=O)CCC(=O)O)cc2c1 (stereo not given),/,2,/,1,1,-1
CC(C)C[C@@]12C(=O)N(c3cccc(F)c3)C(=O)N1[C@H](c1ccc(Cl)cc1)[C@@H]1C(=O)N(C3CCCCC3)C(=O)[C@@H]12,-1,-3,95*,-26,1,26
O=C(C[C@H]1C[C@@H]2c3cc(NC(=O)C4CCOCC4)ccc3O[C@@H]2[C@@H](CO)O1)NCc1ccccc1F,1,/,82*[16.7 µM],/,/,/
CN1CCN(C(c2ccc(Br)cc2)c2cc(Cl)c3cccnc3c2O)CC1 (stereo not given),0,37*,-13,3,2,-3
O=C(NCc1ccccc1)c1onc(CSc2ccc(F)cc2)c1C(=O)NCc1ccccc1,-3,-3,-4,13,2,-13
COc1ccccc1-c1ccc2c(c1)O[C@H](CN(C)CC1CC1)[C@H](C)CN([C@@H](C)CO)S2(=O)=O,/,/,2[16.7 µM],/,/,/
SMILES,PglD DTNB,Glyco luc inh,Env fusion inh,SR-BI HDL uptake,Rtt109 Vps75,SR-BI DiI-HDL act
COc1ccc(OC)c2c1sc(=NC(=O)c1cccc(N3C(=O)CCC3=O)c1)n2C,0,0,-3,77*,-2,-77
COC(=O)c1cccc(NC(=O)c2ccco2)c1,3,1,/,17,0,-17
COc1ccc(C(CC(=O)Nc2cc([N+](=O)[O-])ccc2OC)c2ccccc2)cc1 (stereo not given),-4,-2,79*,57,3,-57
Clc1ccc(OCc2nnc(SCc3nc4ccccc4[nH]3)n2Cc2ccco2)cc1,4,-6,56*,15,/,-15
C[C@@H]1CCCCO[C@H](CN(C)C(=O)Nc2ccc(C(F)(F)F)cc2)[C@@H](C)CN([C@H](C)CO)C(=O)c2cc(NC(=O)Nc3ccc(F)cc3)ccc2O1,1,/,-2[16.7 µM],/,/,/
C/C(=N\NC(=S)Nc1cc(S(=O)(=O)N2CCOCC2)ccc1Cl)c1ccc(N2CCOCC2)cc1,1,-1,17,102*,-3,-102
C[C@H]1CN([C@@H](C)CO)C(=O)Cc2cc(NC(=O)CCN3CCOCC3)ccc2O[C@@H]1CN(C)Cc1ccc(-c2ccccc2)cc1,/,/,-12[16.7 µM],/,/,/
CCC(C)Sc1cc(-c2nc3ccccn3c2NC2CCCCC2)ccc1OC (stereo not given),-10,-5,59*!,-66,-5,66*
C[C@@H]1CN([C@@H](C)CO)C(=O)c2cc(C#CCN(C)C)cnc2O[C@@H]1CN(C)Cc1ccccc1,3,/,-9[16.7 µM],/,/,/
C[C@@H]1CCCCO[C@H](CN(C)C)[C@H](C)CN([C@H](C)CO)C(=O)c2cc(NC(=O)Nc3cccc4ccccc34)ccc2O1,3,/,-10[16.7 µM],/,/,/
Cc1[nH]n(-c2ccccc2)c(=O)c1/C=N/NC(=O)c1cccc(F)c1,-5,-6,20,132*,-7,-132
C[C@H](CO)N1C[C@H](C)[C@H](CN(C)C(=O)Nc2ccc(F)cc2)Oc2c(NC(=O)c3ccncc3)cccc2C1=O,-17,/,/,/,/,/
CCCCc1c(C)nc(Nc2ccc(OC)cc2)[nH]c1=O,2,-2,-9,-60,4,60*
N=c1c2c(n(Cc3ccc(Br)cc3)c3c1CCC3)CCCC2,/,7,70*,-4,10,4
Cc1nn(C)c(C)c1CNC(=O)c1cc2n(n1)C(C(F)(F)F)CC(c1cccs1)N2 (stereo not given),/,-1,/,-13,10,13
